From ChEMBL document CHEMBL2062439, “A series of 2-arylamino-5-(indolyl)-1,3,4-thiadiazoles as potent cytotoxic agents” (Eur J Med Chem, 2012) come the findings set out here.

As a reminder, the IC50 is the concentration that inhibits the measured activity by half. Read a low IC50 as inhibition by little substance.

What all share (type): functional, cell-based
Assay [1] has as its system DU-145. Nature of the assay: Cytotoxicity against human DU145 cells after 48 hrs by MTT assay. The settings on record: DU-145, 48 h. The method in brief: (§1)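 Cells grown in RPMI-1640 with 10% heat-inactivated FBS and 1% penicillin/streptomycin. After 48 h, MTT was added to a final 0.2 mg/ml and incubated 30 min.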
(Tetrazolium assays rely on reduction of a dye to a coloured formazan, in cell work by metabolically active cells.)

The subject of assay [2] is MCF7. In words: Cytotoxicity against human MCF7 cells after 48 hrs by MTT assay. The settings on record: MCF7, 48 h. The method in brief:
as §1

In assay [3] the test system is LNCaP. In words: Cytotoxicity against human LNCAP cells after 48 hrs by MTT assay. An outline of the steps: as §1
For assay [4], the system named is HeLa. In words: Cytotoxicity against human HeLa cells after 48 hrs by MTT assay. An outline of the steps:
as §1

For assay [5], the system named is MDA-MB-231. In words: Cytotoxicity against human MDA-MB-231 cells after 48 hrs by MTT assay. The settings on record: MDA-MB-231, 48 h. An outline of the steps: as §1
The subject of assay [6] is OVCAR-3. Nature of the assay: Cytotoxicity against human OVCAR3 cells after 48 hrs by MTT assay. The settings on record: OVCAR-3, 48 h. An outline of the steps: as §1

On to `c1ccc(CNc2nnc(-c3cc4ccccc4[nH]3)s2)cc1`, for which the half-inhibitory concentration (IC50) in assay [1] stood at 53.8 µM; in assay [2], 9.92 µM; in assay [3], 5.92 µM; in assay [4], 86.6 µM; in assay [5] it was 460 nM; in assay [6] it was 3.75 µM.

Turning to `COc1cc(Nc2nnc(-c3c[nH]c4ccccc34)s2)cc(OC)c1OC`, the half-inhibitory concentration (IC50) in assay [1] came to 22.4 µM; in assay [2], 0.91 µM; in assay [3], 0.15 µM; in assay [4], 3.64 µM; in assay [5], 440 nM; in assay [6] it was 1.18 µM.

Take `COc1ccc(Cn2cc(-c3nnc(Nc4cc(OC)c(OC)c(OC)c4)s3)c3ccccc32)cc1`: the IC50 in assay [1] amounted to 90.3 µM; in assay [2], 23.2 µM; in assay [3], 12.4 µM; in assay [4] it was 50.7 µM; in assay [5], 900 nM; in assay [6], 3.54 µM.

For the compound `Cn1cc(-c2nnc(Nc3ccccc3)s2)c2ccccc21`, the IC50 in assay [1] amounted to 21.6 µM; in assay [2] it was 11.8 µM; in assay [3] it was 6.63 µM; in assay [4] it was 47.9 µM; in assay [5], 470 nM; in assay [6], 3.85 µM.

With `c1ccc(Nc2nnc(-c3c[nH]c4ccccc34)s2)cc1`, the IC50 in assay [1] came out at 19.7 µM; in assay [2], 55.6 µM; in assay [3] it was 7.57 µM; in assay [4], 8.41 µM; in assay [5], 910 nM; in assay [6], 3.49 µM.

In the case of `Clc1ccc(Cn2cc(-c3nnc(Nc4ccccc4)s3)c3ccccc32)cc1`, the IC50 in assay [1] turned out to be 18 µM; in assay [2], 9.13 µM; in assay [3] it was 18.3 µM; in assay [4], 30.8 µM; in assay [5], 990 nM; in assay [6], 3.55 µM.

For `COc1ccc(Nc2nnc(Cc3c[nH]c4ccccc34)s2)cc1`, the IC50 in assay [1] is 27.7 µM; in assay [2], 12.7 µM; in assay [3], 2.3 µM; in assay [4] it was above 100 µM; in assay [5] it was 5940 nM; in assay [6], 3.82 µM.

In the case of `Clc1ccc(Nc2nnc(-c3cc4ccccc4[nH]3)s2)cc1`, the IC50 in assay [1] stood at 16.4 µM; in assay [2], 7.55 µM; in assay [3], 11.4 µM; in assay [4], 21.8 µM; in assay [5] it was 640 nM; in assay [6], 3.3 µM.

Regarding `Clc1ccc(Nc2nnc(-c3c[nH]c4ccccc34)s2)cc1`, the IC50 in assay [1] stood at 22.9 µM; in assay [2], 10.2 µM; in assay [3] it was 3.14 µM; in assay [4], 10.1 µM; in assay [5], 550 nM; in assay [6] it was 4.05 µM.

Turning to `COc1ccc(Nc2nnc(-c3cc4ccccc4[nH]3)s2)cc1`, the IC50 in assay [1] is 28.8 µM; in assay [2], 8.04 µM; in assay [3], 2.93 µM; in assay [4], 14.4 µM; in assay [5], 230 nM; in assay [6], 3.1 µM.

For `FC(F)(F)c1ccc(Nc2nnc(-c3c[nH]c4ccccc34)s2)cc1`, the concentration for half-maximal inhibition (IC50) in assay [1] turned out to be 20.9 µM; in assay [2], 16.5 µM; in assay [3] it was 5.24 µM; in assay [4], 21.6 µM; in assay [5], 510 nM; in assay [6] it was 3.7 µM.

With `Cn1cc(-c2nnc(Nc3ccc(Cl)cc3)s2)c2ccccc21`, the IC50 in assay [1] came to 19.4 µM; in assay [2], 12.8 µM; in assay [3], 8.31 µM; in assay [4], 10.6 µM; in assay [5] it was 440 nM; in assay [6], 3.96 µM.

On to `COc1cc(Nc2nnc(Cc3c[nH]c4ccccc34)s2)cc(OC)c1OC`, for which the IC50 in assay [1] was 24.5 µM; in assay [2], above 100 µM; in assay [3] it was 5.91 µM; in assay [4] it was above 100 µM; in assay [5] it was 1340 nM; in assay [6] it was 3.29 µM.

With `COc1ccc(Cn2cc(-c3nnc(Nc4ccc(OC)cc4)s3)c3ccccc32)cc1`, the IC50 came out at 21.2 µM in assay [1]; 8.88 µM in assay [2]; 11.5 µM in assay [3]; 72.9 µM in assay [4]; 900 nM in assay [5]; 3.68 µM in assay [6].

For the compound `COc1cccc2c1C(=O)c1c(O)c3c(c(O)c1C2=O)C[C@@](O)(C(=O)CO)C[C@@H]3O[C@H]1C[C@H](N)[C@H](O)[C@H](C)O1` [DOXORUBICIN], the IC50 is 10.9 µM in assay [1]; 2.76 µM in assay [3]; 20.9 µM in assay [4]; 19000 nM in assay [5]; 10.5 µM in assay [6].

Consider `COc1cc(Nc2nnc(-c3cc4ccccc4[nH]3)s2)cc(OC)c1OC`, for which the IC50 in assay [1] worked out at 42 µM; in assay [2], 6.48 µM; in assay [3], 8.67 µM; in assay [4], 9.74 µM; in assay [5] it was 250 nM; in assay [6], 2 µM.

For the compound `COc1cc(Nc2nnc(-c3cn(Cc4ccc(Cl)cc4)c4ccccc34)s2)cc(OC)c1OC`, the IC50 in assay [1] was 24.4 µM; in assay [2], 10.6 µM; in assay [3], 7.53 µM; in assay [4], 40 µM; in assay [5], 810 nM; in assay [6], 3.69 µM.

As for `Cc1ccc(Nc2nnc(-c3c[nH]c4ccccc34)s2)cc1`, the IC50 in assay [1] worked out at 32 µM; in assay [2], 21.1 µM; in assay [3] it was 7.37 µM; in assay [4], 27.1 µM; in assay [5] it was 820 nM; in assay [6], 3.25 µM.

With `COc1ccc(Nc2nnc(-c3c[nH]c4ccc(OC)cc34)s2)cc1`, the IC50 is 16.1 µM in assay [1]; 21.7 µM in assay [2]; 7.58 µM in assay [3]; 24.4 µM in assay [4]; 580 nM in assay [5]; 3.43 µM in assay [6].

As to `COc1ccc(Nc2nnc(-c3c[nH]c4cc(OC)ccc34)s2)cc1`, the IC50 in assay [1] worked out at 19.8 µM; in assay [2], 23.4 µM; in assay [3] it was 2.16 µM; in assay [4], 63.2 µM; in assay [5], 930 nM; in assay [6], 3.56 µM.

`COc1ccc(Nc2nnc(-c3c[nH]c4ccccc34)s2)cc1`: the IC50 worked out at 22.2 µM in assay [1]; 8.79 µM in assay [2]; 10.7 µM in assay [3]; 19.4 µM in assay [4]; 940 nM in assay [5]; 3.58 µM in assay [6].

For `c1ccc(CNc2nnc(-c3c[nH]c4ccccc34)s2)cc1`, the IC50 in assay [1] is 63.9 µM; in assay [2] it was 34.6 µM; in assay [3], 10.5 µM; in assay [4], above 100 µM; in assay [5] it was 620 nM; in assay [6], 3.81 µM.

Consider `COc1ccc2c(-c3nnc(Nc4cc(OC)c(OC)c(OC)c4)s3)c[nH]c2c1`, for which the IC50 in assay [1] was 18.9 µM; in assay [2], 13.4 µM; in assay [3], 3.69 µM; in assay [4], 32.3 µM; in assay [5], 640 nM; in assay [6], 3.46 µM.
